ChEMBL document CHEMBL4033697, “Synthesis of methanesulphonamido-benzimidazole derivatives as gastro-sparing antiinflammatory agents with antioxidant effect” (Bioorg Med Chem Lett, 2017)

What was measured:
Rattus norvegicus [1] = assay: Anti-inflammatory activity in rat assessed as reduction in carrageenan-induced paw edema at 5 mg/kg, po measured after 5 hrs by plethysmographic method relative to control; type: functional; parameters: scale not given: the % may be the effect or the level left
Outline: (§1)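 Rats; carrageenan in 0.9% saline injected into paw; compound suspended in 0.5% w/v CMC given orally 30 min after carrageenan, three graded doses per compound. Paw volume by plethysmograph before and at intervals after treatment; values at 5 h. % reduction in edema = (1 − Vt/Vc) × 100 versus carrageenan control; ED50 from the three graded doses; one-way ANOVA.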

Rattus norvegicus [2] = assay: Anti-inflammatory activity in rat assessed as reduction in carrageenan-induced paw edema at 25 mg/kg, po measured after 5 hrs by plethysmographic method relative to control; type: functional; parameters: scale not given: the % may be the effect or the level left; outline: as §1
Rattus norvegicus [3] = assay: Anti-inflammatory activity in rat assessed as reduction in carrageenan-induced paw edema at 75 mg/kg, po measured after 5 hrs by plethysmographic method relative to control; type: functional; parameters: scale not given: the % may be the effect or the level left; outline: as §1
Rattus norvegicus [4] = assay: Anti-inflammatory activity in po dosed rat assessed as reduction in carrageenan-induced paw edema measured after 5 hrs by plethysmographic method; type: functional; outline: as §1
Rattus norvegicus [5] = assay: Toxicity in rat model of carrageenan-induced paw edema assessed as behavioral changes at 5 to 75 mg/kg, po measured during compound dosing; type: organism-based; conditions: in vivo
[6] = Antioxidant activity of the compound in phosphate buffer at pH 6.6 assessed as potassium ferric cyanide ion reducing activity at 1 umol/ml after 20 mins by spectrophotometric method relative to control; type: functional; parameters: scale not given: the % may be the effect or the level left
Outline: (§2)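 Methanolic sample (1.0–50.0 […], units as printed) mixed with 0.2 M phosphate buffer pH 6.6 and 1% K3Fe(CN)6, 50 °C for 20 min; cooled, 10% TCA added, aliquot diluted with water plus 0.1% FeCl3, 10 min stand. A700 read against a methanol control; triplicate. Reducing power (%) = [(Atest − Acontrol)/Atest] × 100; EC50 derived; ascorbic acid standard.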

[7] = Antioxidant activity of the compound in phosphate buffer at pH 6.6 assessed as potassium ferric cyanide ion reducing activity at 2.5 umol/ml after 20 mins by spectrophotometric method relative to control; type: functional; parameters: scale not given: the % may be the effect or the level left; outline: as §2
[8] = Antioxidant activity of the compound in phosphate buffer at pH 6.6 assessed as potassium ferric cyanide ion reducing activity at 5 umol/ml after 20 mins by spectrophotometric method relative to control; type: functional; parameters: scale not given: the % may be the effect or the level left; outline: as §2
[9] = Antioxidant activity of the compound in phosphate buffer at pH 6.6 assessed as potassium ferric cyanide ion reducing activity at 10 umol/ml after 20 mins by spectrophotometric method relative to control; type: functional; parameters: scale not given: the % may be the effect or the level left; outline: as §2
[10] = Antioxidant activity of the compound in phosphate buffer at pH 6.6 assessed as potassium ferric cyanide ion reducing activity at 25 umol/ml after 20 mins by spectrophotometric method relative to control; type: functional; parameters: scale not given: the % may be the effect or the level left; outline: as §2
[11] = Antioxidant activity of the compound in phosphate buffer at pH 6.6 assessed as potassium ferric cyanide ion reducing activity at 50 umol/ml after 20 mins by spectrophotometric method relative to control; type: functional; parameters: scale not given: the % may be the effect or the level left; outline: as §2
[12] = Antioxidant activity of the compound in phosphate buffer at pH 6.6 assessed as potassium ferric cyanide ion reducing activity after 20 mins by spectrophotometric method; type: functional; outline: as §2
Rattus norvegicus [13] = assay: Ulcerogenicity in rat model of carrageenan-induced paw edema assessed as diameter of lesion in gastric wall at 5 mg/kg, po measured after 5 hrs; type: toxicity, organism-based; conditions: in vivo
Outline: (§3)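 After oral dosing in 0.5% CMC in the carrageenan paw model, rats were killed by cervical dislocation. Stomachs were inflated with 2% formalin, immersed 10 min to fix, and opened along the greater curvature. Longest lesion diameters were summed as a total lesion score (mm) per animal and averaged per group. Rofecoxib served as negative control and indomethacin as positive control.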

Rattus norvegicus [14] = assay: Ulcerogenicity in rat model of carrageenan-induced paw edema assessed as diameter of lesion in gastric wall at 25 mg/kg, po measured after 5 hrs; type: toxicity, organism-based; conditions: in vivo; outline: as §3
Rattus norvegicus [15] = assay: Ulcerogenicity in rat model of carrageenan-induced paw edema assessed as diameter of lesion in gastric wall at 75 mg/kg, po measured after 5 hrs; type: toxicity, organism-based; conditions: in vivo; outline: as §3
Rattus norvegicus [16] = assay: Anti-inflammatory activity in rat assessed as reduction in carrageenan-induced paw edema at 10 mg/kg, po measured after 5 hrs by plethysmographic method relative to control; type: functional; parameters: scale not given: the % may be the effect or the level left; outline: as §1
Rattus norvegicus [17] = assay: Ulcerogenicity in rat model of carrageenan-induced paw edema assessed as diameter of lesion in gastric wall at 10 mg/kg, po measured after 5 hrs; type: toxicity, organism-based; conditions: in vivo; outline: as §3
Rattus norvegicus [18] = assay: Anti-inflammatory activity in rat assessed as reduction in carrageenan-induced paw edema at 30 mg/kg, po measured after 5 hrs by plethysmographic method relative to control; type: functional; parameters: scale not given: the % may be the effect or the level left; outline: as §1
Rattus norvegicus [19] = assay: Ulcerogenicity in rat model of carrageenan-induced paw edema assessed as diameter of lesion in gastric wall at 30 mg/kg, po measured after 5 hrs; type: toxicity, organism-based; conditions: in vivo; outline: as §3
Rattus norvegicus [20] = assay: Anti-inflammatory activity in rat assessed as reduction in carrageenan-induced paw edema at 2.5 mg/kg, po measured after 5 hrs by plethysmographic method relative to control; type: functional; parameters: scale not given: the % may be the effect or the level left; outline: as §1
Rattus norvegicus [21] = assay: Anti-inflammatory activity in rat assessed as reduction in carrageenan-induced paw edema at 40 mg/kg, po measured after 5 hrs by plethysmographic method relative to control; type: functional; parameters: scale not given: the % may be the effect or the level left; outline: as §1
Rattus norvegicus [22] = assay: Toxicity in rat model of carrageenan-induced paw edema assessed as behavioral changes at 2.5 to 40 mg/kg, po measured during compound dosing; type: organism-based; conditions: in vivo
Rattus norvegicus [23] = assay: Ulcerogenicity in rat model of carrageenan-induced paw edema assessed as diameter of lesion in gastric wall at 2.5 mg/kg, po measured after 5 hrs; type: toxicity, organism-based; conditions: in vivo; outline: as §3
Rattus norvegicus [24] = assay: Ulcerogenicity in rat model of carrageenan-induced paw edema assessed as diameter of lesion in gastric wall at 40 mg/kg, po measured after 5 hrs; type: toxicity, organism-based; conditions: in vivo; outline: as §3

Row | Compound | Activity (Rattus norvegicus [1]) [%] | Activity (Rattus norvegicus [2]) [%] | Activity (Rattus norvegicus [3]) [%] | ED50 (Rattus norvegicus [4]) [mg/kg] | Activity (Rattus norvegicus [5]) | Activity [6] [%] | Activity [7] [%] | Activity [8] [%] | Activity [9] [%] | Activity [10] [%] | Activity [11] [%] | EC50 [12] [mM] | Activity (Rattus norvegicus [13]) [mm] | Activity (Rattus norvegicus [14]) [mm] | Activity (Rattus norvegicus [15]) [mm] | further results
1 | CCCCn1c(CCC)nc2cc(N)ccc21 | 59.09 | 56.82 | 59.09 | 5.52 | Non-Toxic | 6.3 | 15.4 | 29.9 | 44.8 | 55.6 | 62.5 | 18.2 | 0.28 | 0.54 | 1.13 | 
2 | CCCCCn1c(CCC)nc2cc([N+](=O)[O-])ccc21 | 63.64 | 68.18 | 68.18 | 4.8 | Non-Toxic | 0.4 | 2.1 | 5.8 | 10.7 | 20.8 | 39.8 | > 50 | 0.33 | 0.69 | 1.03 | 
3 | CCCCCCn1c(CCC)nc2cc([N+](=O)[O-])ccc21 | 51.87 | 61.26 | 78.25 | 3.97 | Non-Toxic | 0.9 | 2.8 | 6.8 | 17.9 | 30.1 | 45.9 | > 50 | 0.22 | 0.54 | 1.26 | 
4 | COc1ccc2c(c1)c(CC(=O)O)c(C)n2C(=O)c1ccc(Cl)cc1 [INDOMETHACIN] |  |  |  | 2.2 |  |  |  |  |  |  |  |  |  |  |  | Activity (Rattus norvegicus [16]): 75%; Activity (Rattus norvegicus [17]): 19.4 mm
5 | CS(=O)(=O)c1ccc(C2=C(c3ccccc3)C(=O)OC2)cc1 [ROFECOXIB] |  |  |  |  |  |  |  |  |  |  |  |  |  |  |  | Activity (Rattus norvegicus [18]): 78.95%; Activity (Rattus norvegicus [19]): 2.92 mm
6 | CCCc1nc2cc([N+](=O)[O-])ccc2[nH]1 | 2.27 | 6.82 | 6.82 |  | Non-Toxic |  |  |  |  |  |  |  | 0 | 0.22 | 0.32 | 
7 | O=C1O[C@H]([C@@H](O)CO)C(O)=C1O [ASCORBIC ACID] |  |  |  |  |  | 6.8 | 15.5 | 39.8 | 60.8 | 65.2 | 69.4 | 7.4 |  |  |  | 
8 | CCCCCCn1c(CCC)nc2cc(NS(C)(=O)=O)ccc21 |  |  |  | 2.45 |  | 10.6 | 29.2 | 49.7 | 66.5 | 69.6 | 75.4 | 5.1 |  |  |  | Activity (Rattus norvegicus [16]): 86.36%; Activity (Rattus norvegicus [20]): 50.18%; Activity (Rattus norvegicus [21]): 97.62%; Activity (Rattus norvegicus [22]): Non-Toxic; Activity (Rattus norvegicus [17]): 0.69 mm; Activity (Rattus norvegicus [23]): 0.2 mm; Activity (Rattus norvegicus [24]): 1.02 mm
9 | CCCCCCn1c(CCC)nc2cc(N)ccc21 | 33.13 | 49.8 | 69.13 | 5.16 | Non-Toxic | 6 | 12.9 | 34.5 | 48 | 57.1 | 65.9 | 10.3 | 0.27 | 0.52 | 1.06 | 
10 | CCCCn1c(CCC)nc2cc(NS(C)(=O)=O)ccc21 |  |  |  | 2.58 |  | 12.2 | 31.3 | 59.8 | 61.8 | 70.3 | 73.5 | 4 |  |  |  | Activity (Rattus norvegicus [16]): 86.36%; Activity (Rattus norvegicus [20]): 43.64%; Activity (Rattus norvegicus [21]): 92.73%; Activity (Rattus norvegicus [22]): Non-Toxic; Activity (Rattus norvegicus [17]): 0.51 mm; Activity (Rattus norvegicus [23]): 0.27 mm; Activity (Rattus norvegicus [24]): 1.1 mm
11 | CCCCCn1c(CCC)nc2cc(NS(C)(=O)=O)ccc21 |  |  |  | 2.55 |  | 15.4 | 32.7 | 58 | 66.5 | 72.8 | 79.1 | 3.7 |  |  |  | Activity (Rattus norvegicus [16]): 86.36%; Activity (Rattus norvegicus [20]): 48.18%; Activity (Rattus norvegicus [21]): 95.64%; Activity (Rattus norvegicus [22]): Non-Toxic; Activity (Rattus norvegicus [17]): 0.5 mm; Activity (Rattus norvegicus [23]): 0.25 mm; Activity (Rattus norvegicus [24]): 1.01 mm
12 | CCCCn1c(CCC)nc2cc([N+](=O)[O-])ccc21 | 29.55 | 47.73 | 52.27 | 4.79 | Non-Toxic | 0.6 | 2.5 | 6.8 | 16.8 | 29.2 | 45.4 | > 50 | 0.35 | 0.7 | 1.04 | 
13 | CCCCCn1c(CCC)nc2cc(N)ccc21 | 45.91 | 54.36 | 66.36 | 5.47 | Non-Toxic | 8.7 | 18.7 | 30.2 | 49 | 60.1 | 67.3 | 10.2 | 0.27 | 0.52 | 1.06 | 
14 | CCCc1nc2ccccc2[nH]1 | 0.45 | 53.18 | 77.27 | 5.53 | Non-Toxic |  |  |  |  |  |  |  | 0.1 | 0.2 | 0.42 | 
